ChEMBL document CHEMBL5303300, “EUbOPEN Chemogenomics Library - Multiplex” (2023)
“And” between values parts separate entries of the source, which are not always exact repeats. Identical values can stand only once. *1 amine or outer side, *2 acyl side, *3 side chain or, on linkers, in order; H or OH if unused. Where a SMILES comes first, the peptide text is derived from it. Bridges are numbered along the chain shown (N, C = ends). Roman numbers before positions name the chains, in order. [ ]: non-standard residue; d: D form. Hexamethylenediamine = C(CCCN[*:2])CCN[*:1]; Dip = N[C@H](C(=O)O)C(c1ccccc1)c1ccccc1; Chg = N[C@H](C(=O)O)C1CCCCC1; NMeA = CN[C@@H](C)C(=O)O

Tested on: Fibroblast
Assay: Multiplex assay against human fibroblast
Format: toxicity, cell-based
Conditions: number of replicates 2
Procedure, shortened: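 Cells stained live at seeding with Hoechst33342, BioTracker Green Microtubule Cytoskeleton Dye, MitoTracker Red and Annexin V Alexa Fluor 680 were imaged on a CQ1 microscope at 37°C and 5% CO2 after compound addition. Their classification by CellPathfinder machine-learning gating ran from Hoechst high-intensity objects versus normal cells, to healthy, pyknosed or fragmented nuclei among normal cells, to mitotic or apoptotic among pyknosed cells. Tubulin, mitochondrial-mass and membrane-permeability phenotypes are per cents of healthy-nucleus cells.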

[1] = 12 h, 1 µM, compound concentration 1 uM
[2] = 12 h, 10 µM, compound concentration 10 uM
[3] = 24 h, 1 µM, compound concentration 1 uM
[4] = 24 h, 10 µM, compound concentration 10 uM
[5] = 48 h, 1 µM, compound concentration 1 uM
[6] = 48 h, 10 µM, compound concentration 10 uM

`CN[C@@H](C)C(=O)N[C@H](C(=O)N1CCC[C@H]1C(=O)N[C@H](C(=O)NCCCCCCNC(=O)[C@@H](NC(=O)[C@@H]1CCCN1C(=O)[C@@H](NC(=O)[C@H](C)NC)C1CCCCC1)C(c1ccccc1)c1ccccc1)C(c1ccccc1)c1ccccc1)C1CCCCC1` (I: H-[NMeA][Chg]P[Dip] / II: H-[NMeA][Chg]P[Dip]; linker I:C-II:C via Hexamethylenediamine) was tested, and the “Population Apoptotic (%)” value [1] was 29% and 33%, the “Population Fragmented Nuclei (%)” value [1] was 14% and 9% and the “Population Healthy Nuclei (%)” value [1] was 64% and 70%. For the same molecule, the “Population Hoechst High Intensity Objects (%)” value [1] was 0%, the “Population Membrane Permeable-Phenotype (%)” value [1] was 5% and 3% and the “Population Mitochondria Different-Phenotype (%)” value [1] was 0% and 3%. The “Population Mitotic Cells (%)” value [1] was 70% and 66%, the “Population Normal (%)” value [1] was 100% and the “Population Pyknosed Nuclei (%)” value [1] was 21% and 20%. For the same molecule, the “Population Tubulin-Different-Phenotype (%)” value [1] was 18% and 9%, the “Total Cell Count” value [1] was 205 and 174 and the “Population Apoptotic (%)” value [2] was 43% and 60%. For the same molecule, the “Population Fragmented Nuclei (%)” value [2] was 15% and 11%, the “Population Healthy Nuclei (%)” value [2] was 55% and the “Population Hoechst High Intensity Objects (%)” value [2] was 0%. The “Population Membrane Permeable-Phenotype (%)” value [2] was 4% and 3%, the “Population Mitochondria Different-Phenotype (%)” value [2] was 6% and 15% and the “Population Mitotic Cells (%)” value [2] was 56% and 39%. The “Population Normal (%)” value [2] was 100% and 99%, the “Population Pyknosed Nuclei (%)” value [2] was 29% and 33% and the “Population Tubulin-Different-Phenotype (%)” value [2] was 59% and 55%. The “Total Cell Count” value [2] was 210 and 251, the “Population Apoptotic (%)” value [3] was 43% and 45% and the “Population Fragmented Nuclei (%)” value [3] was 9% and 10%. For the same molecule, the “Population Healthy Nuclei (%)” value [3] was 68% and 66%, the “Population Hoechst High Intensity Objects (%)” value [3] was 0% and the “Population Membrane Permeable-Phenotype (%)” value [3] was 5% and 4%. For the same molecule, the “Population Mitochondria Different-Phenotype (%)” value [3] was 4% and 2%, the “Population Mitotic Cells (%)” value [3] was 56% and 55% and the “Population Normal (%)” value [3] was 100% and 99%. For the same molecule, the “Population Pyknosed Nuclei (%)” value [3] was 21% and 22%, the “Population Tubulin-Different-Phenotype (%)” value [3] was 24% and 16% and the “Total Cell Count” value [3] was 203 and 176. For the same molecule, the “Population Apoptotic (%)” value [4] was 72% and 60%, the “Population Fragmented Nuclei (%)” value [4] was 22% and 20% and the “Population Healthy Nuclei (%)” value [4] was 48% and 60%. The “Population Hoechst High Intensity Objects (%)” value [4] was 0%, the “Population Membrane Permeable-Phenotype (%)” value [4] was 9% and 11% and the “Population Mitochondria Different-Phenotype (%)” value [4] was 36% and 23%. The “Population Mitotic Cells (%)” value [4] was 27% and 39%, the “Population Normal (%)” value [4] was 100% and the “Population Pyknosed Nuclei (%)” value [4] was 29% and 19%. For the same molecule, the “Population Tubulin-Different-Phenotype (%)” value [4] was 63% and 71%, the “Total Cell Count” value [4] was 249 and 210 and the “Population Apoptotic (%)” value [5] was 52% and 53%. The “Population Fragmented Nuclei (%)” value [5] was 16% and 12%, the “Population Healthy Nuclei (%)” value [5] was 65% and 73% and the “Population Hoechst High Intensity Objects (%)” value [5] was 0%. The “Population Membrane Permeable-Phenotype (%)” value [5] was 3% and 5%, the “Population Mitochondria Different-Phenotype (%)” value [5] was 3% and 2% and the “Population Mitotic Cells (%)” value [5] was 47% and 46%. For the same molecule, the “Population Normal (%)” value [5] was 100%, the “Population Pyknosed Nuclei (%)” value [5] was 17% and 14% and the “Population Tubulin-Different-Phenotype (%)” value [5] was 23% and 13%. The “Total Cell Count” value [5] was 206 and 194, the “Population Apoptotic (%)” value [6] was 83% and 76% and the “Population Fragmented Nuclei (%)” value [6] was 35% and 30%. The “Population Healthy Nuclei (%)” value [6] was 57%, the “Population Hoechst High Intensity Objects (%)” value [6] was 0% and the “Population Membrane Permeable-Phenotype (%)” value [6] was 8% and 3%. The “Population Mitochondria Different-Phenotype (%)” value [6] was 12% and 20%, the “Population Mitotic Cells (%)” value [6] was 16% and 23% and the “Population Normal (%)” value [6] was 100% and 99%. For the same molecule, the “Population Pyknosed Nuclei (%)” value [6] was 6% and 12%, the “Population Tubulin-Different-Phenotype (%)” value [6] was 79% and 67% and the “Total Cell Count” value [6] was 258 and 314.
For `CCN1C(=O)N(c2c(F)c(OC)cc(OC)c2F)Cc2cnc3[nH]c(CN4CCOCC4)cc3c21` [PEMIGATINIB], the “Population Apoptotic (%)” value [1] was 60% and 45%, the “Population Fragmented Nuclei (%)” value [1] was 8% and the “Population Healthy Nuclei (%)” value [1] was 75% and 58%. For the same molecule, the “Population Hoechst High Intensity Objects (%)” value [1] was 0%, the “Population Membrane Permeable-Phenotype (%)” value [1] was 3% and 8% and the “Population Mitochondria Different-Phenotype (%)” value [1] was 1%. The “Population Mitotic Cells (%)” value [1] was 40% and 54%, the “Population Normal (%)” value [1] was 99% and 100% and the “Population Pyknosed Nuclei (%)” value [1] was 15% and 33%. The “Population Tubulin-Different-Phenotype (%)” value [1] was 13% and 14%, the “Total Cell Count” value [1] was 220 and 246 and the “Population Apoptotic (%)” value [2] was 57% and 38%. For the same molecule, the “Population Fragmented Nuclei (%)” value [2] was 12% and 20%, the “Population Healthy Nuclei (%)” value [2] was 53% and 51% and the “Population Hoechst High Intensity Objects (%)” value [2] was 0%. For the same molecule, the “Population Membrane Permeable-Phenotype (%)” value [2] was 8% and 12%, the “Population Mitochondria Different-Phenotype (%)” value [2] was 1% and 4% and the “Population Mitotic Cells (%)” value [2] was 42% and 61%. For the same molecule, the “Population Normal (%)” value [2] was 100%, the “Population Pyknosed Nuclei (%)” value [2] was 33% and 28% and the “Population Tubulin-Different-Phenotype (%)” value [2] was 37% and 26%. For the same molecule, the “Total Cell Count” value [2] was 134 and 190, the “Population Apoptotic (%)” value [3] was 72% and 67% and the “Population Fragmented Nuclei (%)” value [3] was 8% and 7%. The “Population Healthy Nuclei (%)” value [3] was 76% and 61%, the “Population Hoechst High Intensity Objects (%)” value [3] was 0% and the “Population Membrane Permeable-Phenotype (%)” value [3] was 5% and 7%. The “Population Mitochondria Different-Phenotype (%)” value [3] was 1% and 0%, the “Population Mitotic Cells (%)” value [3] was 27% and 32% and the “Population Normal (%)” value [3] was 99% and 100%. The “Population Pyknosed Nuclei (%)” value [3] was 15% and 30%, the “Population Tubulin-Different-Phenotype (%)” value [3] was 7% and 14% and the “Total Cell Count” value [3] was 237 and 226. The “Population Apoptotic (%)” value [4] was 69% and 46%, the “Population Fragmented Nuclei (%)” value [4] was 16% and 20% and the “Population Healthy Nuclei (%)” value [4] was 57% and 50%. The “Population Hoechst High Intensity Objects (%)” value [4] was 0%, the “Population Membrane Permeable-Phenotype (%)” value [4] was 3% and 5% and the “Population Mitochondria Different-Phenotype (%)” value [4] was 3%. For the same molecule, the “Population Mitotic Cells (%)” value [4] was 30% and 53%, the “Population Normal (%)” value [4] was 100% and the “Population Pyknosed Nuclei (%)” value [4] was 26% and 28%. For the same molecule, the “Population Tubulin-Different-Phenotype (%)” value [4] was 29% and 11%, the “Total Cell Count” value [4] was 136 and 182 and the “Population Apoptotic (%)” value [5] was 75% and 71%. For the same molecule, the “Population Fragmented Nuclei (%)” value [5] was 10%, the “Population Healthy Nuclei (%)” value [5] was 76% and 60% and the “Population Hoechst High Intensity Objects (%)” value [5] was 0%. The “Population Membrane Permeable-Phenotype (%)” value [5] was 5% and 3%, the “Population Mitochondria Different-Phenotype (%)” value [5] was 0% and the “Population Mitotic Cells (%)” value [5] was 24% and 28%. The “Population Normal (%)” value [5] was 99%, the “Population Pyknosed Nuclei (%)” value [5] was 13% and 28% and the “Population Tubulin-Different-Phenotype (%)” value [5] was 5% and 8%. The “Total Cell Count” value [5] was 240 and 232, the “Population Apoptotic (%)” value [6] was 81% and 83% and the “Population Fragmented Nuclei (%)” value [6] was 17% and 25%. For the same molecule, the “Population Healthy Nuclei (%)” value [6] was 57% and 51%, the “Population Hoechst High Intensity Objects (%)” value [6] was 0% and the “Population Membrane Permeable-Phenotype (%)” value [6] was 5% and 8%. The “Population Mitochondria Different-Phenotype (%)” value [6] was 1%, the “Population Mitotic Cells (%)” value [6] was 18% and 16% and the “Population Normal (%)” value [6] was 100%. The “Population Pyknosed Nuclei (%)” value [6] was 25% and 22%, the “Population Tubulin-Different-Phenotype (%)” value [6] was 25% and 18% and the “Total Cell Count” value [6] was 128 and 166.
With `CCOC(=O)Nc1cc(-c2ccc(C)c(NS(C)(=O)=O)c2)nn2c(C)nnc12` the “Population Apoptotic (%)” value [2] was 56% and 50% and 58% and 35%, the “Population Fragmented Nuclei (%)” value [2] was 24% [middle of 4 runs] and the “Population Healthy Nuclei (%)” value [2] was 74% and 67% and 65% and 60%. For the same molecule, the “Population Hoechst High Intensity Objects (%)” value [2] was 0%, the “Population Mitochondria Different-Phenotype (%)” value [2] was 4% and 3% and 1% and the “Population Mitotic Cells (%)” value [2] was 43% and 50% and 41% and 64%. The “Population Normal (%)” value [2] was 99% and 100%, the “Population Pyknosed Nuclei (%)” value [2] was 13% and 8% and the “Population Tubulin-Different-Phenotype (%)” value [2] was 52% and 63% and 54% and 62%. The “Total Cell Count” value [2] was 238 and 256 and 323 and 254, the “Population Apoptotic (%)” value [4] was 52% and 69% and 65% and 42% and the “Population Fragmented Nuclei (%)” value [4] was 33% and 20% and 21% and 34%. For the same molecule, the “Population Healthy Nuclei (%)” value [4] was 58% and 68% and 66% and 56%, the “Population Hoechst High Intensity Objects (%)” value [4] was 0% and the “Population Membrane Permeable-Phenotype (%)” value [4] was 11% and 5% and 12%. For the same molecule, the “Population Mitochondria Different-Phenotype (%)” value [4] was 7% and 4% and 2%, the “Population Mitotic Cells (%)” value [4] was 47% and 30% and 34% and 57% and the “Population Normal (%)” value [4] was 100%. The “Population Pyknosed Nuclei (%)” value [4] was 7% and 11% and 8%, the “Population Tubulin-Different-Phenotype (%)” value [4] was 57% and 33% and 29% and 43% and the “Total Cell Count” value [4] was 314 and 289 and 319 and 299. The “Population Apoptotic (%)” value [6] was 80% and 97% and 72%, the “Population Fragmented Nuclei (%)” value [6] was 16% and 27% and 31% and the “Population Healthy Nuclei (%)” value [6] was 71% and 60% and 67% and 52%. For the same molecule, the “Population Hoechst High Intensity Objects (%)” value [6] was 0%, the “Population Membrane Permeable-Phenotype (%)” value [6] was 10% [middle of 4 runs] and the “Population Mitochondria Different-Phenotype (%)” value [6] was 1% and 9% and 3% and 8%. The “Population Normal (%)” value [6] was 100%, the “Population Pyknosed Nuclei (%)” value [6] was 12% and 16% and the “Population Tubulin-Different-Phenotype (%)” value [6] was 24% and 48% and 26% and 34%. The “Total Cell Count” value [6] was 248 and 265 and 292 and 250.
